Data published in ChEMBL document CHEMBL4610083, “Kendomycin Cytotoxicity against Bacterial, Fungal, and Mammalian Cells Is Due to Cation Chelation” (J Nat Prod, 2020).
Calls of active or inactive are those of the source. No cut-off for these calls is given here. Residues, ends and D or L forms follow the SMILES beside them. *: point of attachment. Cbz = O=C(OCc1ccccc1)*

Legend:
HCT-116 [1] = assay: Inhibition of protein biogenesis in human HCT116 cells assessed as reduction in total protein level at 100 to 1000 nM preincubated for 30 mins followed by addition of 35S-labeled methionine/cysteine and measured after 90 mins by autoradiography; type: functional, cell-based
In short: (§1)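 HCT116 cells seeded at 0.5 × 10^6/well and grown 24 h at 37 °C, 5% CO2. Washed, then given compound in Met/Cys-free DMEM for 30 min at 37 °C. Pulsed with 100 μCi 35S-Met/Cys for 90 min. Total protein taken by RIPA extraction of the cell pellet; secreted protein by TCA precipitation of the medium. Gels exposed to phosphor screens and scanned.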

Proteasome [2] = assay: Inhibition of proteosome in HEK293T cells assessed as reduction in UbG76V-GFP degradation at 250 nM incubated for 4 hrs by flow cytometric analysis; details: Homo sapiens, HEK-293T
[3] = Binding affinity to Cu2+ ion assessed as compound-Cu2+ formation by 1H NMR spectroscopy
[4] = Metal chelating activity assessed as compound-Cu2+ complex formation by UV-Vis spectrophotometric analysis
In short: (§2)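 250 μM compound titrated with increasing metal concentrations and absorption spectra recorded. A320 measured in quadruplicate; averages fitted to a binding curve to give apparent Kapp.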

Saccharomyces cerevisiae [5] = assay: Antifungal activity against Saccharomyces cerevisiae assessed as reduction in microbial growth in presence of FeCl2; type: functional, organism-based
In short: (§3)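 Single-colony inhibition on solid medium, with or without 1 mM FeCl2 or 0.25 mM CuCl2 in the agar. Colonies washed off the plates with PBS and cell density read as A600. Inhibition curves fitted by regression.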

Proteasome [6] = assay: Inhibition of proteosome in human K562 cells assessed as reduction in UbG76V-GFP degradation at 2.5 to 10 uM incubated for 4 hrs by flow cytometric analysis
In short: (§4)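 K562 cells carrying a lentivirally integrated, TRE2-driven UbG76V-GFP reporter. Reporter induced with 1 μg/mL doxycycline (final) 16 h before compound. Cells treated with compound or carrier for 4 h, then GFP fluorescence measured by flow cytometry.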

[7] = Binding affinity to Fe2+ ion assessed as compound-Fe2+ formation by 1H NMR spectroscopy
[8] = Metal chelating activity assessed as compound-[…] complex formation by UV-Vis spectrophotometric analysis
[9] = Metal chelating activity assessed as compound-Fe3+ complex formation by UV-Vis spectrophotometric analysis; in short: as §2
[10] = Metal chelating activity assessed as compound-calcium complex formation by UV-Vis spectrophotometric analysis
HCT-116 [11] = assay: Antiproliferative activity against human HCT116 cells assessed as reduction in cell viability incubated for 72 hrs in presence of FeCl2 by AlamarBlue assay; type: functional, cell-based
In short: (§5)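 HCT116 cells in McCoy's 5A with 10% FBS, seeded at 2500 cells/well. Dosed 16 h after plating, with or without 0.5 mM FeCl2 or 0.5 mM CuCl2. After 72 h, 10% resazurin added for 4 h, then fluorescence read (ex 580/em 620 nm). Viability given as % of carrier growth; curves from quadruplicate technical replicates.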

Bacillus subtilis [12] = assay: Antibacterial activity against Bacillus subtilis assessed as reduction in microbial growth in presence of FeCl2 by serial dilution method; type: functional, organism-based
In short: (§6)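 Mid-log cultures in LB back-diluted to low OD; 8-point compound serial dilution added, with or without freshly prepared 0.25 mM FeCl2 or 0.25 mM CuCl2. Incubation at 37 °C with orbital shaking at 1000 rpm. Cell density read as A600, duplicate data sets, inhibition curves fitted by regression.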

HCT-116 [13] = assay: Antiproliferative activity against human HCT116 cells assessed as reduction in cell viability incubated for 72 hrs in presence of CuCl2 by AlamarBlue assay; type: functional, cell-based; in short: as §5
HCT-116 [14] = assay: Inhibition of protein biogenesis in human HCT116 cells assessed as reduction in secreted protein level at 100 to 1000 nM preincubated for 30 mins followed by addition of 35S-labeled methionine/cysteine and measured after 90 mins by autoradiography; type: functional, cell-based; in short: as §1
Saccharomyces cerevisiae [15] = assay: Antifungal activity against Saccharomyces cerevisiae assessed as reduction in microbial growth in presence of CuCl2; type: functional, organism-based; in short: as §3
Bacillus subtilis [16] = assay: Antibacterial activity against Bacillus subtilis assessed as reduction in microbial growth in presence of CuCl2 by serial dilution method; type: functional, organism-based; in short: as §6
[17] = Metal chelating activity assessed as compound-Fe2+ complex formation by UV-Vis spectrophotometric analysis; in short: as §2
HCT-116 [18] = assay: Inhibition of protein biogenesis in human HCT116 cells assessed as reduction in total protein level preincubated for 30 mins followed by addition of 35S-labeled methionine/cysteine and measured after 90 mins by autoradiography; type: functional, cell-based
In short: (§7)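 HCT116 cells seeded at 0.5 × 10^6 per well and grown 24 h at 37 °C, 5% CO2. After two washes, compound in DMEM lacking Met/Cys was added for 30 min at 37 °C, then 100 μCi 35S-Met/Cys for a further 90 min. Secreted protein was recovered from medium by TCA precipitation, total protein by RIPA extraction of washed cells. Gels were read by phosphor screen imaging.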

HCT-116 [19] = assay: Inhibition of protein biogenesis in human HCT116 cells assessed as reduction in secreted protein level preincubated for 30 mins followed by addition of 35S-labeled methionine/cysteine and measured after 90 mins by autoradiography; type: functional, cell-based; in short: as §7
Proteasome [20] = assay: Inhibition of proteosome in human K562 cells assessed as reduction in UbG76V-GFP degradation at 2 uM incubated for 4 hrs by flow cytometric analysis; in short: as §4

Question: For `CC1=C2O[C@]3(O)C=C2C(=C(O)C1=O)[C@@H]1O[C@H](CC[C@H](C)/C=C(\C)C[C@@H](C)C[C@@H]3C)[C@H](C)[C@H](O)[C@H]1C`, which inhibition (HCT-116 [1]) is on record?
Answer: inactive

Question: And the inhibition (Proteasome [2])?
Answer: inactive

Question: And the Activity [3]?
Answer: Active

Question: What about the Activity [4] of the same compound?
Answer: Dose-dependent effect

Question: What about the Kapp [4] of the same compound?
Answer: 48 µM

Question: And the Activity (Saccharomyces cerevisiae [5])?
Answer: inactive

Question: And the inhibition (Proteasome [6])?
Answer: inactive

Question: And the Activity [7]?
Answer: Active

Question: What about the Activity [8] of the same compound?
Answer: inactive

Question: And the Activity [9]?
Answer: Dose-dependent effect

Question: And the Kapp [9]?
Answer: 76 µM

Question: And the Activity [10]?
Answer: inactive

Question: What about the Activity (HCT-116 [11]) of the same compound?
Answer: inactive

Question: And the Activity (Bacillus subtilis [12])?
Answer: inactive

Question: What about the Activity (HCT-116 [13]) of the same compound?
Answer: Active

Question: What about the inhibition (HCT-116 [14]) of the same compound?
Answer: inactive

Question: And the Activity (Saccharomyces cerevisiae [15])?
Answer: inactive

Question: What about the Activity (Bacillus subtilis [16]) of the same compound?
Answer: inactive

Question: What about the Activity [17] of the same compound?
Answer: Dose-dependent effect

Question: And the Kapp [17]?
Answer: 19 µM

Question: Which results are given for `C[C@@H]1C[C@@H]([C@H](O)CC2CC(=O)NC(=O)C2)C(=O)[C@@H](C)C1`?
Answer: inhibition (HCT-116 [18]): Active; inhibition (HCT-116 [19]): Active

Question: What does the source list for `CC(C)C[C@@H](C=O)NC(=O)[C@H](CC(C)C)NC(=O)[C@H](CC(C)C)NC(=O)OCc1ccccc1` (Cbz-Leu-Leu-Leu-aldehyde)?
Answer: inhibition (Proteasome [2]): Active; inhibition (Proteasome [20]): Active
